In test [1] the target is Sodium-dependent dopamine transporter (Rattus norvegicus, UniProt P23977). Put plainly: Ability to inhibit [3H]DA reuptake at dopamine transporter from rat brain. An outline of the steps:
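Rat brain P2 synaptosomes in modified KRH buffer (pH 7.4, nialamide); drug preincubation 30 min at 4 °C, then 15 min at 37 °C. [3H]DA (~5 nM final) uptake for 5 min, ended with cold sodium-free buffer, GF/C filtration and scintillation counting.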

Test [2] has as its target Sodium-dependent serotonin transporter (Rattus norvegicus, UniProt P31652). The test is described as follows: Ability to inhibit [3H]5-HT reuptake at serotonin transporter from rat brain. The method, boiled down: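 P2 synaptosomes from rat brain in modified KRH buffer (pH 7.4, nialamide), preincubated with drug 30 min at 4 °C, then 15 min at 37 °C. [3H]5-HT (~5 nM final) added for 5 min; stopped with cold sodium-free buffer, then GF/C filtration and scintillation counting. Nonspecific uptake set with 10 μM fluoxetine.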

Test [3] has as its target Monoamine transporters; Norepinephrine & serotonin (Rattus norvegicus) (UniProt P31652+Q9WTR4). The test is described as follows: Uptake ratio at norepinephrine to serotonin transporters from rat brain. An outline of the steps:
(§1)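 Selectivity ratios calculated from Ki values of the rat brain synaptosomal [3H]DA, [3H]5-HT and [3H]NE uptake inhibition assays.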

Test [4] concerns the target Monoamine transporters; Norepininephrine & dopamine (Rattus norvegicus) (UniProt P23977+Q9WTR4). The test is described as follows: Uptake ratio at norepinephrine to dopamine transporters from rat brain. An outline of the steps: as §1
For test [5], the target named is Monoamine transporters; serotonin & dopamine (Rattus norvegicus) (UniProt P31652+P23977). Put plainly: Uptake ratio at serotonin to dopamine transporters from rat brain. An outline of the steps:
as §1

Test [6] concerns the target Norepinephrine transporter (Rattus norvegicus, UniProt Q9WTR4). Put plainly: Ability to inhibit [3H]NE reuptake at norepinephrine transporter from rat brain. The method, boiled down:
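Synaptosomes (P2, rat brain) in modified KRH buffer (pH 7.4, nialamide) with drug, 30 min at 4 °C then 15 min at 37 °C. [3H]NE (9 nM final) uptake for 5 min; terminated by cold sodium-free buffer, GF/C filtration and scintillation counting. Specific uptake defined with 3 μM desipramine.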

The values below come from ChEMBL document CHEMBL1145040, “Biaryl analogues of conformationally constrained tricyclic tropanes as potent and selective norepinephrine reuptake inhibitors: synthesis and evaluation of their uptake inhibition at monoamine transporter sites” (J Med Chem, 2003).

Sodium-dependent serotonin transporter, sequence (P31652 whole entry): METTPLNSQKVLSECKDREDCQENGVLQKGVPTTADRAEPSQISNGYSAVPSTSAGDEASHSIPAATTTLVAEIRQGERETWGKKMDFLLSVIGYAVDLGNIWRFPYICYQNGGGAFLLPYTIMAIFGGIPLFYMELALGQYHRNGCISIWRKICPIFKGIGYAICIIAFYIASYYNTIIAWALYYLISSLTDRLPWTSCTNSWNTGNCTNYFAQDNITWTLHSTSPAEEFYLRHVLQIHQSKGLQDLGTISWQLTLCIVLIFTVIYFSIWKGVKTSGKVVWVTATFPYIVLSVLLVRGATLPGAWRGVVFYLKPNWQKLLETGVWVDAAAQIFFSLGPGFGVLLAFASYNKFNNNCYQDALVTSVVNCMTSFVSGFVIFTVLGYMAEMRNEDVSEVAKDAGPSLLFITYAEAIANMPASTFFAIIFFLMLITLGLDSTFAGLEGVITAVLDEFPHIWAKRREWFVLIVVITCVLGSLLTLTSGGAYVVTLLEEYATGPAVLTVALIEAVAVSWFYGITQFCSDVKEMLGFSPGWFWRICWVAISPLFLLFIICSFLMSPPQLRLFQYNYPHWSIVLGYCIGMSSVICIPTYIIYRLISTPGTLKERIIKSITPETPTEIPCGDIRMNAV
Norepinephrine transporter, sequence (Q9WTR4 whole entry): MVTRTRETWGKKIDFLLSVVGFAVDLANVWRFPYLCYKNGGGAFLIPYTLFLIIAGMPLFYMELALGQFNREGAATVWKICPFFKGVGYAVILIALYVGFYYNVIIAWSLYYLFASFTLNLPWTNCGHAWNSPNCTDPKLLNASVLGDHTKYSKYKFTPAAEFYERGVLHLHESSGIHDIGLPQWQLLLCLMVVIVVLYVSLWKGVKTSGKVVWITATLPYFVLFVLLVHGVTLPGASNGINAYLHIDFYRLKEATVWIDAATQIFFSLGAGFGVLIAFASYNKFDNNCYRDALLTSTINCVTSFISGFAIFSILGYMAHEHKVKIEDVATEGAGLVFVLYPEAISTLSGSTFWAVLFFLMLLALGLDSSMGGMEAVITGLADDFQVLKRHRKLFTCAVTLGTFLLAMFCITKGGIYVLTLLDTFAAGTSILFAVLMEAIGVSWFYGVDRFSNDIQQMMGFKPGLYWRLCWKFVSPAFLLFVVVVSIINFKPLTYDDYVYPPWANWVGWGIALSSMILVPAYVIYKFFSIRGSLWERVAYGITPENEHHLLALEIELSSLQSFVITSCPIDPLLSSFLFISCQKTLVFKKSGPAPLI
Monoamine transporters; serotonin & dopamine (Rattus norvegicus), sequence (P23977 whole entry, looked up): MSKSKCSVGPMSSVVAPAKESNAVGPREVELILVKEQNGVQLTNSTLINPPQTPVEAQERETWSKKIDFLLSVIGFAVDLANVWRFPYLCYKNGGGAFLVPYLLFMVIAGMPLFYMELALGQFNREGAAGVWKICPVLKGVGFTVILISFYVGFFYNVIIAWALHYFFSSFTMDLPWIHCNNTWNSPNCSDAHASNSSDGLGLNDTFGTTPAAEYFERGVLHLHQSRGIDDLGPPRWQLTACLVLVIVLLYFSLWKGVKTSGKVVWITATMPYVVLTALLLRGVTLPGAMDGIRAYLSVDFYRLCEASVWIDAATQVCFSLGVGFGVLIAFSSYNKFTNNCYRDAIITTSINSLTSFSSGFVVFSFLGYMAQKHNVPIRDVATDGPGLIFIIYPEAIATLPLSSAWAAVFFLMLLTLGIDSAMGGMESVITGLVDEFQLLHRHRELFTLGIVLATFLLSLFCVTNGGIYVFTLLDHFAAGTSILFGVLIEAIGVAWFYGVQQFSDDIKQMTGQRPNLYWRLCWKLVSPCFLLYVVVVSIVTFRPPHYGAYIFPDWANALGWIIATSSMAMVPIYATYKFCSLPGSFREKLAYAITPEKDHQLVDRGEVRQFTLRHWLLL
Monoamine transporters; serotonin & dopamine (Rattus norvegicus), sequence (P31652 whole entry, looked up): as the sequence (P31652 whole entry) above
Sodium-dependent dopamine transporter, sequence (P23977 whole entry): as the sequence (P23977 whole entry, looked up) above

In general, Ki refers to a dissociation constant, usually derived from enzyme kinetics or from competition with a known ligand. Low readings indicate tighter binding, high ones weaker binding. As to `COC(=O)C1C2CCC3CCC1N(C/C2=C\c1ccc(-c2ccc(Cl)cc2Cl)cc1)C3` (centres undefined), the Ki in test [1] came out at 1590 nM; in test [2] it was 393 nM; in test [6], 466 nM. The figures for the Ratio in test [3], in test [4] and in test [5] were 1.19, 0.29 and 0.25, respectively.

Take `COC(=O)C1C2CCC3CCC1N(C/C2=C\c1ccc(-c2ccsc2)cc1)C3` (centres undefined): the inhibitory constant (Ki) was 277 nM in test [1], 145 nM in test [2] and 20.5 nM in test [6]. Also, the Ratio in test [3] turned out to be 0.14; in test [4], 0.07; in test [5], 0.52.

In the case of `O=C(OCC1C2CCC3CCC1N(C/C2=C\c1ccc(-c2ccc(Cl)c(Cl)c2)c(Cl)c1)C3)c1ccccc1` (centres undefined), the Ki in test [1] is 5640 nM; in test [2], 956 nM; in test [6], over 10000 nM. Also, the Ratio in test [5] worked out at 0.17.

For the compound `OC[C@@H]1C2CCC3CCC1N(C/C2=C\c1ccc(-c2ccccc2)cc1)C3` (some centres undefined), the Ki in test [1] came to 1300 nM; in test [2] it was 1540 nM; in test [6], 183 nM. For the same compound, the Ratio stood at 0.12 in test [3], 0.14 in test [4] and 1.19 in test [5].

With `COC(=O)C1C2CCC3CCC1N(C/C2=C\c1ccc(-c2ccc(OC)cc2)s1)C3` (centres undefined), the Ki came to 317 nM in test [1], 531 nM in test [2] and 10.3 nM in test [6]. Further, the Ratio worked out at 0.02 in test [3], 0.03 in test [4] and 1.43 in test [5].

Turning to `COC(=O)C1C2CCC3CCC1N(C/C2=C\c1ccc(-c2ccccc2)s1)C3` (centres undefined), the Ki in test [1] worked out at 179 nM; in test [2], 71 nM; in test [6], 13.5 nM. Also, the Ratio came out at 0.19 in test [3], 0.08 in test [4] and 0.4 in test [5].

Take `COC(=O)C1C2CCC3CCC1N(C/C2=C\c1ccc(-c2ccc(N(C)C)cc2)cc1)C3` (centres undefined): the figures for the Ki in test [1], in test [2] and in test [6] were 1050 nM, 1000 nM and 57.9 nM, respectively. For the same compound, the Ratio worked out at 0.06 in test [3], 0.05 in test [4] and 0.95 in test [5].

For the compound `COC(=O)C1C2CCC3CCC1N(C/C2=C\c1ccc(-c2ccc(C)s2)cc1)C3` (centres undefined), the Ki is 674 nM in test [1], 200 nM in test [2] and 22.5 nM in test [6]. For the same compound, the Ratio was determined as 0.11 in test [3] and 0.3 in test [5].

Regarding `COC(=O)C1C2CCC3CCC1N(C/C2=C\c1ccc(-c2ccc(OC)cc2)cc1)C3` (centres undefined), the Ki worked out at 841 nM in test [1], 3390 nM in test [2] and 39 nM in test [6]. Further, the values for the Ratio in test [3], in test [4] and in test [5] were 0, 0.05 and 4.04, respectively.

Consider `COC(=O)C1C2CCC3CCC1N(C/C2=C\c1ccc(-c2cc(Cl)cc(Cl)c2)cc1)C3` (centres undefined), for which the results for the inhibition constant (Ki) in test [1], in test [2] and in test [6] were 106 nM, 383 nM and 61 nM, respectively. Besides, the Ratio in test [3] is 0.16; in test [4] it was 0.58; in test [5], 3.62.

Take `COC(=O)C1C2CCC3CCC1N(C/C2=C\c1ccc(-c2ccc(I)cc2)cc1)C3` (centres undefined): the results for the inhibitory constant (Ki) in test [1], in test [2] and in test [6] were 377 nM, 660 nM and 114 nM, respectively. The results for the Ratio in test [4] and in test [5] were 0.3 and 1.75, respectively.

With `COC(=O)C1C2CCC3CCC1N(C/C2=C\c1ccc(-c2ccccc2)c(Cl)c1)C3` (centres undefined), the Ki in test [1] is 4260 nM; in test [2], 366 nM; in test [6] it was 991 nM. For the same compound, the Ratio in test [3] was 2.71; in test [4], 0.23; in test [5], 0.09.

As to `COC(=O)C1C2CCC3CCC1N(C/C2=C\c1ccc(-c2ccc(C)cc2)cc1)C3` (centres undefined), the Ki in test [1] was 214 nM; in test [2], 1490 nM; in test [6], 22.7 nM. Besides, the Ratio in test [3] was determined as 0.02; in test [4], 0.11; in test [5], 6.97.

For `COC(=O)C1C2CCC3CCC1N(C/C2=C\c1ccc(-c2ccc(Cl)cc2)cc1)C3` (centres undefined), the inhibition constant (Ki) in test [1] stood at 417 nM; in test [2] it was 1260 nM; in test [6], 739 nM. The Ratio in test [3] is 0.59; in test [4], 1.77; in test [5], 3.03.

As for `COC(=O)C1C2CCC3CCC1N(C/C2=C\c1ccc(-c2ccc(C(F)(F)F)cc2)cc1)C3` (centres undefined), the figures for the Ki in test [1], in test [2] and in test [6] were 3130 nM, 2210 nM and 1150 nM, respectively. Moreover, the Ratio in test [3] turned out to be 0.52; in test [4], 0.37; in test [5], 0.71.

Regarding `COC(=O)C1C2CCC3CCC1N(C/C2=C\c1ccc(-n2cccc2)cc1)C3` (centres undefined), the Ki in test [1] is 568 nM; in test [2] it was 149 nM; in test [6], 45.9 nM. In addition, the values for the Ratio in test [3], in test [4] and in test [5] were 0.31, 0.08 and 0.26, respectively.

In the case of `COC(=O)[C@@H]1C2CCC3CCC1N(C/C2=C\c1ccc(-c2ccccc2)cc1)C3` (some centres undefined), the Ki in test [1] was 477 nM; in test [2] it was 614 nM; in test [6] it was 12 nM. Besides, the results for the Ratio in test [3], in test [4] and in test [5] were 0.02, 0.02 and 1.29, respectively.

For `COC(=O)C1C2CCC3CCC1N(C/C2=C\c1ccc(-c2cccc(Cl)c2)cc1)C3` (centres undefined), the Ki in test [1] stood at 89 nM; in test [2], 213 nM; in test [6] it was 17.5 nM. Further, the Ratio in test [3] was found to be 0.08; in test [4], 0.2; in test [5] it was 2.4.

Turning to `CC(=O)OCC1C2CCC3CCC1N(C/C2=C\c1ccc(-c2ccccc2)cc1)C3` (centres undefined), the Ki is 165 nM in test [1], 46 nM in test [2] and 57 nM in test [6]. Further, the Ratio turned out to be 1.24 in test [3], 0.35 in test [4] and 0.28 in test [5].

In the case of `COC(=O)C1C2CCC3CCC1N(C/C2=C\c1ccc(-c2ccc(C#N)cc2)cc1)C3` (centres undefined), the Ki in test [1] was 47 nM; in test [2], 909 nM; in test [6] it was 32.4 nM. Moreover, the Ratio in test [3] was determined as 0.04; in test [4], 0.69; in test [5], 19.3.

For the compound `COC(=O)C1C2CCC3CCC1N(C/C2=C\c1ccc(-c2cccs2)cc1)C3` (centres undefined), the values for the Ki in test [1], in test [2] and in test [6] were 155 nM, 73 nM and 19.8 nM, respectively. In addition, the Ratio in test [3] is 0.27; in test [4], 0.13; in test [5], 0.47.

In the case of `COC(=O)C1C2CCC3CCC1N(C/C2=C\c1ccc(-c2ccc(Cl)c(Cl)c2)cc1)C3` (centres undefined), the figures for the Ki in test [1], in test [2] and in test [6] were 236 nM, 239 nM and 9.7 nM, respectively. Also, the Ratio in test [3] was 0.04; in test [4], 0.04; in test [5], 1.01.

Regarding `COC(=O)C1C2CCC3CCC1N(C/C2=C\c1ccc(-c2ccco2)cc1)C3` (centres undefined), the Ki in test [1] came out at 98 nM; in test [2] it was 248 nM; in test [6], 13.9 nM. Also, the Ratio came to 0.06 in test [3], 0.14 in test [4] and 2.54 in test [5].
